Rows were chosen to be rich in hits. Some 2.9% of all compounds tested hit in one or more screens of this group.
PGC1a acetyl inh – PGC1a acetylation modulation, inhibitor mode; U2OS PGC1a acetylation, AlphaScreen anti-acetyl-lysine; with virally co-expressed GCN5 acetyltransferase; inhibition, % at 15.6 µM; 0.17% of 350,000 active;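 active = every replicate shows inhibition of at least 40%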;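 also: 0% = neutral control wells and 100% = positive control wells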
rRNA inh HTS – inhibits bacterial ribosomal RNA function over humanized ribosomes. AID 720706. E. coli WT GFP vs humanized-ribosome RFP mutants, fluorescence, 24 h; active compounds read low; DMSO median 0, no signal -100. 1.6% of 350,000 active. GFP signal change (wild-type ribosome), % (test concentration not listed);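 active = significant combined selectivity score with lowered wild-type GFP, culture density cut under 30%, mutant RFP and density less affected; inactive = any of these conditions unmet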
PglD inh – inhibitors of Campylobacter jejuni PglD acetyltransferase. AID 602405. inhibition, % at 12.5 µM. 0.098% of 360,000 active. purified PglD enzyme, DTNB colorimetric CoA detection; in the data active = inhibition above about 16%, passing the limit was not always enough
Vif imaging – HIV Vif inhibition. 0.35% of 340,000 active. AID 602346. HEK293T cells, Vif self-association by quenched fluorescence, imaging, 24 h. inhibition, % at 7.49 µM; in the data active = inhibition above about 50%, passing the limit was not always enough
Cneo AK release – causes C. neoformans cell lysis | adenylate kinase release luminescence, 4 h; normalised: neutral wells 0, clomiphene wells 100 | lysis activity, % at 15 µM | 0.2% of 360,000 active | AID 651654;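 active = mean lysis activity across replicates of at least 80%, whatever share of replicates individually reach that level; inactive = mean lysis activity below 80%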
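Assay system: C. neoformans cells. Amount: yeast cell density of 5 × 10^6 cells/mL. Technique: AK luminescence. Buffer or medium: YPD. Times: static 4 h at 37 °C with compound, 1 h detection. Dosing: single-point compound dose. Read-out: lysis from increased AK signal.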
FGF22 binding – binders of recombinant human FGF22 by thermal shift; activity (Tm shift, normalised), % at 9.99 µM; 1.5% of 340,000 active; Q9HCT0; SYPRO orange fluorescence; percent of sucrose octasulfate shift, DMSO zero;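 active = mean Tm shift, scaled 0 neutral to 100 positive control, at about 1.3% or above, every replicate too, limit read from the data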
Target sequence (Q9HCT0 whole entry, looked up): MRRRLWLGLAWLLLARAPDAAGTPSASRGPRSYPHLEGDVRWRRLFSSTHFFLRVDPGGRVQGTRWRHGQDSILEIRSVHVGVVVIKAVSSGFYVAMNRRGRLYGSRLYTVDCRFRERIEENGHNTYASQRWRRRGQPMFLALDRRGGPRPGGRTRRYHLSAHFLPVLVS
Active calls of the source: *; . = not tested or not shown.

SMILES	PGC1a acetyl inh	rRNA inh HTS	PglD inh	Vif imaging	Cneo AK release	FGF22 binding
O=C(Nc1cccc(S(=O)(=O)N2CCCCC2)c1)c1ccc(Cl)nc1	-26	-24*	-1	-25	0	0
O=C(NCC[C@H]1CC[C@H](NC(=O)C2CCOCC2)[C@H](CO)O1)Nc1ccc(Cl)cc1	-5	-32	8	.	-5	.
COC(=O)c1c(NC(=O)C2CCCCC2)sc2c1CCN(C(C)C)C2	10	-1	1	1	0	1
COC(=O)[C@]1(Cc2ccccc2)N[C@H](CN(C)C(=O)NC(C)C)[C@@H]2C(=O)N(C)C(=O)[C@@H]21	.	15	2	-12	1	44*
COc1cccc(-c2cn(CC[C@H]3CC[C@@H](NC(=O)CC4CC4)[C@@H](CO)O3)nn2)c1	9	-2	0	.	-2	0
O=C(c1ccc2c(c1)OCO2)N1CC(=O)N2[C@H](C1)[C@H](c1ccc(C#CC3CCCC3)cc1)[C@@H]2CO	.	-12	.	.	.	.
CCCC(=O)N1CC2(C1)CN(C(=O)CC)[C@@H](CO)c1c2c2ccc(OC)cc2n1C	2	-1	.	.	.	0
CC(C)N1CCc2c(sc(NC(=O)C3CCCCC3)c2C(N)=O)C1	44*	7	0	-4	-1	0
O=C(NC1CCCCC1)N1CC(=O)N2[C@H](CO)[C@@H](c3ccc(/C=C/c4ccccc4)cc3)[C@@H]2C1	0	-5	.	.	.	.
COc1ccc(CC(=O)Nc2ccc(C)c(S(=O)(=O)N3CCCCCC3)c2)cc1	-1	1	-7	0	-2	1
O=C(N[C@@H]1CC[C@H](CCNC(=O)C2CC2)O[C@@H]1CO)c1ccccn1	-3	0	0	.	-3	0
Cc1cc(C)n(C(=O)c2ccc([N+](=O)[O-])cc2N)n1	44*	17	-3	17	-23	43*
CN(Cc1c(C(=O)N/N=C/c2cccc(O)c2)nnn1-c1nonc1N)c1ccccc1	-2	.	-2	-4	-5	.
COCCN(Cc1cc2cc3c(cc2nc1Cl)OCO3)C(=O)Nc1ccc(F)cc1	11	-27*	-4	-67	0	0
C/C=C/c1cnc2c(c1)C(=O)N([C@@H](C)CO)C[C@H](C)[C@H](CN(C)C(=O)Nc1ccc(OC)cc1)O2	4	1	-5	.	10	0
O=C(Nc1cc(Br)ccc1O)C1CC(c2c(F)cccc2Cl)=NO1 (stereo not drawn)	0	-36*	-5	-5	-4	0
CS(=O)(=O)N1[C@@H]2Cn3c(ccc(-c4cccc(F)c4)c3=O)[C@H]1[C@@H](C(=O)N1CCOCC1)[C@@H]2CO	.	0	-3	.	0	0
CCOC(=O)CNC(=O)N1CCCC(C(=O)c2ccc3c(c2)OCO3)C1 (stereo not drawn)	.	7	.	-1	.	43*
COP(=O)(OC)c1nc(-c2cccc3ccccc23)oc1NCc1ccccc1	-16	.	3	2	3	.
COc1ccc(CC(=O)Nc2cc(S(=O)(=O)N3CCOCC3)ccc2N2CCCC2)cc1	-4	8	-4	6	0	43*
Cc1ccc2oc(=O)n(CCOc3ccccc3)c2c1	.	18	.	0	.	.
CC[C@@]1(C(=O)OC)N[C@H](CN(C)C(=O)Nc2ccc(C(F)(F)F)cc2)[C@@H]2C(=O)N(C)C(=O)[C@@H]21	.	7	-3	8	0	0
O=[N+]([O-])c1cc(Br)cc(C=Nc2ccc3c(c2)OCO3)c1O	-2	-30*	-4	2	-5	0
C[C@H]1CN([C@@H](C)CO)C(=O)c2cc(NC(=O)Cn3cnnn3)ccc2O[C@H]1CN(C)Cc1ccc(Cl)c(Cl)c1	2	0	3	.	-4	0
Cc1noc(C)c1S(=O)(=O)Nc1ccc2c(c1)C(=O)N([C@@H](C)CO)C[C@@H](C)[C@H](CN(C)C(=O)Nc1ccc(F)cc1)OCCCC[C@@H](C)O2	-3	0	-5	.	4	0
SMILES	PGC1a acetyl inh	rRNA inh HTS	PglD inh	Vif imaging	Cneo AK release	FGF22 binding
COCCNC(=O)CCc1c(C)nc2c(c(C)nn2-c2ccc(C)c(C)c2)c1C	78*	10	7	1	0	0
CCc1ccc(NC(=O)c2noc(C(C)C)c2[N+](=O)[O-])cc1	.	-1	.	18	.	0
CN(C)c1ccc(CNC(=O)C2(C)Cc3c(-c4ccc5c(c4)OCO5)ccnc3O2)cc1 (stereo not drawn)	.	-15*	6	8	0	0
CO[C@H]1CN(C)C(=O)c2ccc(NC(C)=O)cc2OC[C@H](C)N(C(=O)c2ccccn2)C[C@@H]1C	7	3	.	.	.	0
CC(=O)COc1ccc2c(-c3ccccc3)cc(=O)oc2c1C	.	-18*	5	-7	1	0
C[C@@H]1CN([C@H](C)CO)C(=O)Cc2cc(NC(=O)Nc3cccc4ccccc34)ccc2O[C@@H]1CN(C)Cc1ccc(Oc2ccccc2)cc1	-11	4	-1	.	1	0
CCC(C(=O)OCC(=O)Nc1c(C)n(C)n(-c2ccccc2)c1=O)c1ccccc1 (stereo not drawn)	13	.	-2	-4	0	.
CC(=O)C(=Cc1ccc(Cl)cc1)C(=O)c1ccccc1	.	-35*	.	9	.	0
Cc1cc2oc(C(=O)Nc3ccc(S(N)(=O)=O)cc3)c(C)c2cc1Cl	7	7	.	-5	.	43*
COc1ccc(-c2c[n+](CC(=O)c3ccccc3)c3n2CCCCC3)cc1	.	-49*	.	1	.	0
N#Cc1cccc(NC(=O)c2ccccc2C(=O)O)c1	3	.	-8	16	4	.
C[C@@H]1CN([C@H](C)CO)C(=O)c2cc(NC(=O)C3CC3)ccc2O[C@@H]1CN(C)CC1CCCCC1	-1	1	1	.	7	1
CC(NCc1ccc(S(N)(=O)=O)cc1)C(=O)Nc1cc([N+](=O)[O-])ccc1Cl (stereo not drawn)	9	-21*	0	-9	1	0
COc1ccc(Cn2c(=O)c3[nH]cnc3n(-c3ccc(C)cc3)c2=O)cc1	2	-20*	4	13	-2	0
COC(=O)c1ccc(Cl)cc1NC(=O)/C=C/c1ccc(C)o1	-1	2	.	4	.	44*
COc1ccc(NC2=C(C(C)=O)C(c3ccccc3)C(C(C)=O)C(C)(O)C2)cc1 (stereo not drawn)	-13	-27*	.	7	.	0
CNC[C@H]1OCCCC[C@H](C)Oc2ccc(NC(=O)Nc3c(C)noc3C)cc2C(=O)N([C@@H](C)CO)C[C@@H]1C	-2	8	.	.	.	.
O=C(NN=Cc1ccccc1O)C1CC1	9	7	-2	-9	7	43*
COc1ccccc1/C=N/NC(=O)c1ccccc1Cl	.	18	.	4	.	0
CN(CC(=O)NCCN1CCOCC1)S(=O)(=O)c1ccc(Cl)cc1	-2	10	-1	4	1	43*
CCOc1cc(N2CCOCC2)c(OCC)cc1NC(=S)NCCCOC	-1	14	.	4	.	43*

Screening data: PubChem BioAssay, Broad Institute
